STK33 inh: blocks human STK33 kinase activity; Q9BYT3; purified STK33, MBP phosphorylation, ADP-Glo luminescence; inhibition, % at 10 µM; 0.073% of 320,000 active; AID 2661;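 active = inhibition at or above 25%, using the most active replicate where run in duplicate; inactive = inhibition below 25%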
TAG inh: triacylglycerol accumulation inhibition; AID 651582; H9c2 cells, Nile Red lipid (TAG) fluorescence; cells loaded with 200 µM oleic acid; inhibition, % at 12.5 µM; 0.66% of 230,000 active;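 active = pattern-corrected inhibition of lipid staining of at least 50% with the nuclear-stain viability signal not falling by more than 50%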
GSK3B inh: blocks human GSK3beta kinase activity. P49841. GST-GSK3beta kinase, ADP-Glo luminescence, 60 min; hits give low values. activity score (negative = inhibition), % at 10 µM. 0.038% of 300,000 active. AID 2097;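 active = more than half of replicate wells score below -50%, meaning over 50% inhibition versus plate controls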
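test system = GST-tagged human GSK3beta kinase, cell-free | reagent = 25 µM ATP with peptide substrate | dosing = one dose of 10 µM per compound | schedule = 60 min reaction, RT | detection = luminescent ADP-Glo measurement of ADP formed | control set = DMSO neutral wells and GW8510 at 20 µM as positive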
GSK3A inh: inhibitors of human GSK-3 alpha kinase | P49840 | ADP-Glo luminescence, 60 min | inhibition, % at 10 µM | 0.1% of 320,000 active;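 active = more than half of replicates show inhibition above 20%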;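 note: GST-tagged GSK-3 alpha with peptide substrate and 25 µM ATP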
Target sequence (P49840 whole entry, looked up): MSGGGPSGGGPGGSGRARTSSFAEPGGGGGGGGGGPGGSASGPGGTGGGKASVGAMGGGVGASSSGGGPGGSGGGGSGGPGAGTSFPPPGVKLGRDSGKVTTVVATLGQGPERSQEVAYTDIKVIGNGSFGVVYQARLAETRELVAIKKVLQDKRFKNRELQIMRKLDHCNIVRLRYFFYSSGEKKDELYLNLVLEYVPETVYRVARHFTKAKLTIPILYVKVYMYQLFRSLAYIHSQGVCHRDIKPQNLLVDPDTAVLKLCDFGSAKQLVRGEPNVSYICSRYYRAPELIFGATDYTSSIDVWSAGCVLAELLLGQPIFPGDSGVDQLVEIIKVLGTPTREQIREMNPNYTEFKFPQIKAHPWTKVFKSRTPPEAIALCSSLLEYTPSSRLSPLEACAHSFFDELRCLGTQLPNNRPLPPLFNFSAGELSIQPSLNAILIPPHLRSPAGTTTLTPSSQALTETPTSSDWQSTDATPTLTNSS
LANA-H2A inh: blocks KSHV LANA binding to histone H2A/H2B. Q9QR71. 0.6% of 320,000 active. AID 2629. inhibition, % (concentration not given with the values). cell-free LANA-H2A/H2B peptide, fluorescence polarization; in the data active = inhibition mostly above about 10%, no sharp cut-off; inactive = mostly below about 6.7%
Lipid droplet: hepatic lipid droplet formation modulation | AML12 mouse hepatocytes, oleate lipid droplets, BODIPY imaging | inhibition, % at 6.5 µM | 0.4% of 240,000 active;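 active = lipid droplet intensity inhibited by at least 50%, with more than 500 cells counted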
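Assay system: AML12 mouse liver cells | Compound: 6.5 µM single-point dosing | Schedule: Overnight exposure | Technique: Fluorescence imaging, 20x objective, two fields per well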
Each line names hits and unclear results; the compound was inactive in the other large screens; ! = not confirmed by another sample. A selection: hits, their analogues and other compounds. The true share with any hit is near 1.3%.

CC1CCc2c(sc3nn[nH]c(=O)c23)C1 (centres undefined)	GSK3A inh 52 (no result: TAG inh, Lipid droplet)
COc1cc(/C=C2\Oc3cc(O)ccc3C2=O)ccc1O	GSK3A inh 63 (no result: TAG inh)
O=C1c2ccccc2C(=O)N1CCCSc1nc2ccccc2o1	LANA-H2A inh 15 (no result: TAG inh, Lipid droplet)
CC1CCc2c(sc(NC(=O)CCCn3cnc([N+](=O)[O-])n3)c2C(N)=O)C1 (centres undefined)	none
COc1ccc2cc1Oc1ccc(cc1)C[C@H]1c3c(cc(OC)c4c3Oc3c(ccc5c3[C@H](C2)N(C)CC5)O4)CCN1C	TAG inh 108.7 (no result: GSK3B inh, Lipid droplet)
CC(=O)/C(N=Nc1c(C)n(C)n(-c2ccccc2)c1=O)=C(\C)O	none
Cn1cccc1C(=O)NNC(=O)COc1ccccc1F	none
CCN(CC)C(=O)c1sc2c(c1C)c(=O)n(-c1ccc(OC)cc1OC)c(=O)n2CC(=O)c1ccccc1	none
Cc1ccc(C)c(NC(=O)CN(C)C(=O)c2cc3c(s2)CCCCC3)c1	none (no result: Lipid droplet)
N#Cc1ccc(C#Cc2ccc3oc4ccccc4c(=O)c3c2)cc1	LANA-H2A inh 25 (no result: GSK3B inh, Lipid droplet)
CCOC(=O)C1(CCCc2ccccc2)CCN(CCCn2cccn2)CC1	none
CCOc1cc(C(=S)N2CCCC2)ccc1OCc1ccccc1	LANA-H2A inh 9.2
CC(C)C[C@H](NC(=O)NC(C)C)C(=O)O	LANA-H2A inh 16 (no result: TAG inh)
CC(C)CC1NC(=O)c2ccccc2-n2c1nc1ccccc1c2=O (centres undefined)	none (no result: TAG inh, GSK3B inh, Lipid droplet)
CCCCCCCCC[n+]1cccc2c3ccccc3ccc21	none (no result: TAG inh, Lipid droplet)
COC(=O)c1cccc2c1-c1ccccc1/C2=N/O	STK33 inh 30
CCOC(=O)c1cc2c(c(CCO)n1)[C@@H](CCO)N(S(=O)C(C)(C)C)C2 (some centres undefined)	none (no result: STK33 inh, GSK3B inh, GSK3A inh, LANA-H2A inh, Lipid droplet)
Oc1ccccc1C(Nc1nccs1)c1ccc2cccnc2c1O (centres undefined)	TAG inh 52.0
N#CC1=C2SCN(c3ccccc3)CN2C(=O)CC1c1ccccc1Cl (centres undefined)	none (no result: Lipid droplet)
Cc1noc(C)c1C(=O)OCC(=O)c1c[nH]c2ccccc12	none (no result: TAG inh, GSK3A inh, Lipid droplet)
CCOC(=O)C1=C(C)NC(=O)NC1c1cccc(O)c1 (centres undefined)	none (no result: TAG inh)
CCn1nnnc1SCC(=O)NCc1cccs1	none (no result: Lipid droplet)
Cc1c(C(=O)N2CCC2)oc2ccc(Br)cc12	none (no result: GSK3B inh, Lipid droplet)
O=C(Oc1cccc([N+](=O)[O-])c1)c1ccc2c(=O)n3c(nc2c1)CCC3	none (no result: GSK3B inh, Lipid droplet)
COc1cccc(OC)c1OCCCOc1c(OC)cccc1OC	none
Cc1ccc2c(c1)C(O)(CC(=O)c1ccc(C)s1)C(=O)N2 (centres undefined)	LANA-H2A inh 89.8 (no result: TAG inh)
CC1(C)C2CCC1(C)C(OCC[N+](C)(C)CC(=O)OC1CCCCC1)C2 (centres undefined)	LANA-H2A inh 27 (no result: TAG inh)
CCOC(=O)C1(Cc2cccc(Cl)c2)CCCN(C(=O)c2ccoc2C)C1 (centres undefined)	LANA-H2A inh 95
COc1cc(/C=N/Nc2nc(C)nc3c2cnn3-c2ccccc2)ccc1O	TAG inh 57 (no result: STK33 inh, GSK3A inh, LANA-H2A inh)
Nc1nc(CCl)nc(Nc2cccc3ccccc23)n1	TAG inh 81
CC(Sc1nnc(C2CC2)n1C1CC1)C(=O)Nc1cccc(S(=O)(=O)N(C)C)c1 (centres undefined)	LANA-H2A inh active (no result: GSK3B inh, Lipid droplet)
O=C(COc1ccc(F)cc1Br)N1CCN(S(=O)(=O)/C=C/c2ccccc2)CC1	LANA-H2A inh 87
COc1ccc(N2CCN(CCNC(=O)CCCn3c(=O)[nH]c4cc(Cl)ccc4c3=O)CC2)cc1	LANA-H2A inh 19.5
CN(c1ccc(O)cc1)c1nc(-c2ccccc2)cs1	LANA-H2A inh active (no result: TAG inh, GSK3B inh)
COc1ccc(NC(=O)C(C)Sc2nnc3c4c(nc(-c5ccc(OC)cc5)n23)CC(C)(C)OC4)cc1 (centres undefined)	Lipid droplet 52 (no result: STK33 inh, TAG inh, GSK3A inh, LANA-H2A inh)
CC1=C(C(=O)OCc2ccc3c(c2)OCO3)C(c2ccccc2OCc2ccccc2)NC(=O)N1 (centres undefined)	none (no result: TAG inh)
CCOC(=O)C1CCCN(C(=O)C2COc3ccccc3O2)C1 (centres undefined)	none (no result: STK33 inh, GSK3B inh, GSK3A inh, LANA-H2A inh, Lipid droplet)
S=C(NCCN1CCOCC1)N/N=C/c1cccs1	none (no result: TAG inh)
O=C(c1ccc(-c2ccccc2)c(F)c1)C1CCCN(C(=O)c2cncs2)C1 (centres undefined)	LANA-H2A inh 14
Cc1cc([N+](=O)[O-])nn1Cc1noc(C(=O)NCCCn2ccnc2)n1	none (no result: TAG inh)
COc1ccc(/C=C2\C(=O)NC(=S)N2C(=O)c2ccc(F)cc2)cc1	LANA-H2A inh active (no result: TAG inh)
COc1ccc(C(=O)N(C)Cc2ccccn2)cc1OC1CCN(C(C)C)CC1	none
Cc1cc2c(c(=O)o1)C(CCC1CCCCC1)C(C#N)=C(N)O2 (centres undefined)	none
Cc1cccc(Nc2ncccc2C(=O)O)c1C	LANA-H2A inh 58.8! (no result: Lipid droplet)
COCCCNC(=O)CNC(=S)N(Cc1ccc(F)cc1)C1CCCCC1	LANA-H2A inh 30 (no result: TAG inh, Lipid droplet)
C[C@H](NC(=O)c1nc[nH]c1C(=O)N[C@@H](CCCCN)C(=O)OC(C)(C)C)C(=O)OCc1ccccc1	none (no result: GSK3B inh, Lipid droplet)
Oc1[nH]c2ccccc2c1C=Nc1ccc2c(c1)OCO2	STK33 inh 26.2 (no result: TAG inh)
CN1CCCC1CCNc1ccc2sc3ccccc3c(=O)c2c1 (centres undefined)	STK33 inh 44 (no result: Lipid droplet)
CC1Sc2ccc(S(=O)(=O)CCC(=O)N3CCN(c4ccccc4)CC3)cc2NC1=O (centres undefined)	none (no result: TAG inh)
O=C(C1CC(c2ccc(F)cc2)=NO1)N1CCCc2ccccc21 (centres undefined)	none
COCCn1c(SCC(=O)N2CCc3ccccc32)nc2c(c1=O)SC(C)C2 (centres undefined)	LANA-H2A inh 8.1
O=C(Nc1ccccc1[N+](=O)[O-])C1=C(O)CCn2c1nc1ccccc12	none (no result: TAG inh)
O=C(CN1C(=O)C2C3C=CC(C3)C2C1=O)NCc1ccc2c(c1)OCO2 (centres undefined)	LANA-H2A inh 19
CC1(C)C2CCC1(CS(=O)(=O)NC(CC(=O)O)c1cccc(Br)c1)C(=O)C2 (centres undefined)	none (no result: TAG inh)
CC1=CC(=O)c2c(O)ccc(O)c2C1=O	LANA-H2A inh 17 (no result: TAG inh, GSK3B inh)
CCn1c(SCC(=O)Nc2ccc(OC)cc2)nc2nc3c(cc2c1=O)COC(C)(C)C3	none
N#C/C(=C/C=C/c1ccccc1)C(=O)Nc1ccccc1	STK33 inh 16 (no result: TAG inh, GSK3B inh)
CN1/C(=C/C2CC(=O)N(c3cccc4ccccc34)C2=O)C(C)(C)c2ccccc21 (centres undefined)	none (no result: TAG inh)
CC(C)OC(=O)C(C)(C)Oc1ccc(C(=O)c2ccc(Cl)cc2)cc1	LANA-H2A inh 35.4!
N=c1sccn1CC(=O)Nc1cccc2ccccc12	none
CCOc1ccc(CCNC(=O)CSc2nnnn2C)cc1OCC	none
COCCNC(=O)CN(Cc1ccc2c(c1)OCO2)C(=O)CCC(=O)Nc1nccs1	LANA-H2A inh 18.1
CCCS(=O)(=O)NC(=O)C1(C)CCN(C(=O)c2cc3ccccc3s2)C1 (centres undefined)	none (no result: STK33 inh, GSK3B inh, GSK3A inh, LANA-H2A inh, Lipid droplet)
Cc1cc(C)c2c(N)c3ccccc3nc2n1	TAG inh 55 (no result: Lipid droplet)
O=c1[nH]c(SCc2ccc(Cl)cc2)nc2[nH]ncc12	none (no result: TAG inh, GSK3A inh)
